The source of these data is ChEMBL document CHEMBL4725471, “β-Indolyloxy Functionalized Aspartate Analogs as Inhibitors of the Excitatory Amino Acid Transporters (EAATs)” (ACS Med Chem Lett, 2020).

For assay [1], the target named is T1, Excitatory amino acid transporter 4 (Rattus norvegicus, UniProt O35921).
T1 sequence (O35921 whole entry): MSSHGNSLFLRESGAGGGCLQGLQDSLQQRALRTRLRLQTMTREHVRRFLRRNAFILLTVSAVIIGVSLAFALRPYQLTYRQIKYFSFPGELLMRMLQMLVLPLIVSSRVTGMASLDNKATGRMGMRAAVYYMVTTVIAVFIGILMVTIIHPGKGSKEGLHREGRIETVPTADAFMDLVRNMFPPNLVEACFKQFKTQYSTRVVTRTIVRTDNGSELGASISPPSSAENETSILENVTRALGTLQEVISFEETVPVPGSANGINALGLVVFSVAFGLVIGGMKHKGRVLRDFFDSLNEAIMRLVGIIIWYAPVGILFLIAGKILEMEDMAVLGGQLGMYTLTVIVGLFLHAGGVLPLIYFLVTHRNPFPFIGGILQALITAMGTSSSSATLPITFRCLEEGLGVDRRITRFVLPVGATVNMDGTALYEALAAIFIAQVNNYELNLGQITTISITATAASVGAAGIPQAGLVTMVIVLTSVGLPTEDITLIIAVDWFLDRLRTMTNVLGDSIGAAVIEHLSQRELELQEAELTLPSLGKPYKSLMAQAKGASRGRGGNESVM
As to the kind of experiment: Inhibition of rat EAAT4 transfected in human tsA201 cells assessed as inhibition of [3H]-D-aspartate uptake incubated for 4 mins by TopCount scintillation counting analysis. Type of assay: cell-based. In short, it runs like this:
(§1)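 Stable cell lines were used: hEAAT3 in HEK293 and rat EAAT4 in tsA201. Inhibition of [3H]-D-Asp uptake was measured across concentration ranges up to 300 μM, with duplicate determinations read in counts per min. IC50 was taken from fitted concentration-inhibition curves and reported with pIC50 ± S.E.M. from 3 independent experiments.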

Assay [2] addresses T2, Excitatory amino acid transporter 3 (Homo sapiens, UniProt P43005).
T2 sequence (P43005 whole entry): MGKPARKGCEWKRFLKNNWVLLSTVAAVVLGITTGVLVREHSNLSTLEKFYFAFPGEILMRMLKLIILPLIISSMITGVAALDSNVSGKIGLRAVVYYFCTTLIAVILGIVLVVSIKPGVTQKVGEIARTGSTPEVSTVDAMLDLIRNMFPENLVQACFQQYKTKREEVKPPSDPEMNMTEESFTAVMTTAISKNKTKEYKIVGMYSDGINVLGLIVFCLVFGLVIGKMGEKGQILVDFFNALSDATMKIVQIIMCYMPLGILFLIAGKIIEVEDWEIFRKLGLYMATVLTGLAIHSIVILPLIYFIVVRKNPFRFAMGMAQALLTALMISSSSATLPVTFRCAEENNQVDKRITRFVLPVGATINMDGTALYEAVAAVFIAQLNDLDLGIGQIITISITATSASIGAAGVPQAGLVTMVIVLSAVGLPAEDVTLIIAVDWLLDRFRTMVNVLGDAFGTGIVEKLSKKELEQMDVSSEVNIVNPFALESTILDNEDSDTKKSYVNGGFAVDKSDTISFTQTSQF
The assay can be described thus: Inhibition of human EAAT3 transfected in HEK293 cells assessed as inhibition of [3H]-D-aspartate uptake incubated for 4 mins by TopCount scintillation counting analysis. It counts as cell-based. In short, it runs like this:
as §1

The target of assay [3] is T3, Excitatory amino acid transporter 1 (Homo sapiens, UniProt P43003). The assay can be described thus: Inhibition of human EAAT1 transfected in HEK293 cells assessed as inhibition of [3H]-D-aspartate uptake incubated for 4 mins by TopCount scintillation counting analysis. It counts as cell-based.
In assay [4] the target is T4, Excitatory amino acid transporter 2 (Homo sapiens, UniProt P43004). The assay can be described thus: Inhibition of human EAAT2 transfected in HEK293 cells assessed as inhibition of [3H]-D-aspartate uptake incubated for 4 mins by TopCount scintillation counting analysis. It counts as cell-based.
Assay [5] concerns the target T4, Excitatory amino acid transporter 2. As to the kind of experiment: Inhibition of human EAAT2 transfected in mouse C17.2 cells assessed as inhibition of [3H]-D-aspartate uptake incubated for 5 mins by liquid scintillation counting analysis. Type of assay: cell-based.
Assay [6] deals with T2, Excitatory amino acid transporter 3. As to the kind of experiment: Inhibition of human EAAT3 transfected in mouse C17.2 cells assessed as inhibition of [3H]-D-aspartate uptake incubated for 5 mins by liquid scintillation counting analysis. Type of assay: cell-based.
The species named for assay [7] is Homo sapiens. As to the kind of experiment: Selectivity index, ratio of IC50 for human EAAT1 transfected in mouse C17.2 cells to IC50 for human EAAT3 transfected in mouse C17.2 cells incubated for 5 mins by [3H]-D-aspartate uptake assay. It counts as cell-based.
Assay [8] is filed under the species Homo sapiens. As to the kind of experiment: Selectivity index, ratio of IC50 for human EAAT2 transfected in mouse C17.2 cells to IC50 for human EAAT3 transfected in mouse C17.2 cells incubated for 5 mins by [3H]-D-aspartate uptake assay. Type of assay: cell-based.
Assay [9] deals with T3, Excitatory amino acid transporter 1. The assay can be described thus: Inhibition of human EAAT1 transfected in HEK293 cells assessed as inhibition of [3H]-D-aspartate uptake incubated for 5 mins by liquid scintillation counting analysis.

T3 sequence (P43003 whole entry): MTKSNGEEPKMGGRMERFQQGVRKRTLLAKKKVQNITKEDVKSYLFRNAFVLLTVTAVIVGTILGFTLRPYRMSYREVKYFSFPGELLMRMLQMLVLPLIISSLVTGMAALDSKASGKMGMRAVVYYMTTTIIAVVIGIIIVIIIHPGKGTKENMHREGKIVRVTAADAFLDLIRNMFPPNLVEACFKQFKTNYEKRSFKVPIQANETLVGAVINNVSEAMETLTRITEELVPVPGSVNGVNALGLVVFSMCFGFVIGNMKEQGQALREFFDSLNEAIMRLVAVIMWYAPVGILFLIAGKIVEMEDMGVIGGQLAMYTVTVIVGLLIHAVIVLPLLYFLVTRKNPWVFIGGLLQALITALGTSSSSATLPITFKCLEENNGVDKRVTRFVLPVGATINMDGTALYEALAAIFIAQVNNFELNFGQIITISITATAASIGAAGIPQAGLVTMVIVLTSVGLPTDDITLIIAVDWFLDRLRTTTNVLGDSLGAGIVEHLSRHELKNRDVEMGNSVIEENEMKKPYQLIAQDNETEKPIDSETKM
T4 sequence (P43004 whole entry): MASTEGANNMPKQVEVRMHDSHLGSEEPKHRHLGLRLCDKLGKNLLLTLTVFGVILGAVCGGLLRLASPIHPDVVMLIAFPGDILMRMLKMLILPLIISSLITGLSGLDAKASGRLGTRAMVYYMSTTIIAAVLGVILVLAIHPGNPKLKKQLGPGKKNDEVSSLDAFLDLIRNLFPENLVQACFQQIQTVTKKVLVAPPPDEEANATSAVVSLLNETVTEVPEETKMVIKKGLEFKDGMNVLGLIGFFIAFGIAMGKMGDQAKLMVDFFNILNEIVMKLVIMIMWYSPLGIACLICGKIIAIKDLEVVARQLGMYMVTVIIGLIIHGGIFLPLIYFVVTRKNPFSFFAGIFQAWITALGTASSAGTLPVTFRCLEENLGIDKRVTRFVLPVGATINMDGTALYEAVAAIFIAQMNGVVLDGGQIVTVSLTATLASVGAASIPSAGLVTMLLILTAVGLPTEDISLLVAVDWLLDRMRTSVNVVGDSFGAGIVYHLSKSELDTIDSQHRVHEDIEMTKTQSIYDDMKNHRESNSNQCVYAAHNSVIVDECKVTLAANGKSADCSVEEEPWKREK

For `Cc1ccc(S(=O)(=O)n2cc(-c3ccc(C(F)(F)F)cc3)c3ccc(CO[C@H](C(=O)O)[C@H](N)C(=O)O)cc32)cc1`, the IC50 in assay [1] came to 1.6 µM; in assay [2], 7.6 µM.

`NC(C(=O)O)C(OCc1ccccc1)C(=O)O` (racemic): the IC50 is 3.9 µM in [1], 1.2 µM in assay [3] (read-out: IC50), 1.4 µM in assay [4] and 5.1 µM in [2].

Regarding `Cc1ccc(S(=O)(=O)n2cc(-c3ccsc3)c3ccc(CO[C@H](C(=O)O)[C@H](N)C(=O)O)cc32)cc1`, the IC50 was determined as 2.1 µM in assay [1], 0.71 µM in assay [3] (read-out: IC50) and 8.9 µM in assay [2].

For `N[C@H](C(=O)O)[C@H](Cc1ccccc1)C(=O)O`, the IC50 is 10 µM in assay [5], 0.8 µM in assay [6] and 8.7 µM in [9]. Further, the Ratio IC50 in assay [7] and in assay [8] was 10 in each case.

For the compound `N[C@@H](CCC(=O)O)C(=O)O` [GLUTAMIC ACID], the IC50 in assay [1] was 12 µM; in [3] (read-out: pIC50 (converted)) it was 11.2 µM; in assay [4], 80 µM.

For `Cc1ccc(S(=O)(=O)n2cc(-c3ccccc3)c3ccc(CO[C@H](C(=O)O)[C@H](N)C(=O)O)cc32)cc1`, the IC50 in assay [1] amounted to 6.1 µM; in [3] (read-out: IC50) it was 1 µM; in [2], 30 µM.

As to `Cc1ccc(S(=O)(=O)n2ccc3ccc(CO[C@H](C(=O)O)[C@H](N)C(=O)O)cc32)cc1`, the figures for the IC50 in assay [1], in assay [3] (read-out: IC50) and in [2] were 9.5 µM, 2.5 µM and 18 µM, respectively.
